# Source: PubChem BioAssay
# In the library only some 4.5% were active in any assay of this set; here they are far more common.
# CHOP inhibitor: CHOP inhibition in unfolded protein response. CHO-K1 CHOP-promoter luciferase, tunicamycin-induced, 15-18 h. inhibition, % at 10 µM. hit rate 3.8% among 220,000. AID 2732;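 active = compounds that reduced the stress-induced luciferase reporter signal by more than about 70% of percent inhibition, limit read from the data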;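 also: 0% = tunicamycin plus vehicle and 100% = wells without tunicamycin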
# NS3 helicase inh: blocks Hepatitis C virus NS3 helicase unwinding | NS3 helicase DNA unwinding, Cy5 molecular beacon fluorescence | inhibition, % at 10.9 µM | hit rate 0.56% among 290,000;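 active = inhibition above the mean of all tested compounds plus 3 SD, set per campaign, cut at about 35% in these data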;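 also: 0% = DMSO wells and 100% = thioflavine S control wells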
#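 Compound dosing – single dose, 10.9 µM nominal final, DMSO 0.8% final · System – NS3 helicase fragment of HCV · Buffer or medium – MOPS pH 6.5, MgCl2, DTT, Tween20, BSA · Signal – Cy5 beacon fluorescence read at start and 1 h · Also added – annealed dual-labelled DNA beacon duplex, ATP-started · Schedule – 1 h at 25 °C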
# M18AAP inhibitor: blocks P. falciparum M18 aspartyl aminopeptidase | recombinant PfM18AAP, H-Glu-NHMec fluorogenic cleavage | inhibition, % at 7.35 µM | hit rate 1.2% among 290,000 | AID 1822;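 active = inhibition above the campaign mean inhibition over all tested compounds plus 3 SD, cut at about 28% in these data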;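 also: 0% = plate median of test compound wells and 100% = 2 mM ZnCl2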
# UPR CHOP act: activators of apoptotic arm of unfolded protein response (CHOP). CHO-CHOP luciferase reporter, UPR activation, luminescence; percent of tunicamycin response over DMSO baseline. activation, % at 10 µM. hit rate 0.34% among 330,000;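 active = at 10 µM dose, activation of 40% or more, normalized to positive control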;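 also: 100% = tunicamycin at 10 µg/mL and 0% = DMSO alone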
#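 Test system: CHO CHOP reporter cells. Input: 500 CHO-CHOP cells per well. Medium: F12 with 10% FBS. Technique: luciferase luminescence. Measure: percent activation relative to tunicamycin control. Dosing: 10 µM compound, 0.5% DMSO. Timing: 16-18 h cell attachment, then 6 h compound exposure, 37 °C.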
# p97 ATPase inh: inhibitors of human p97 ATPase. recombinant p97 ATPase, Kinase-Glo ATP luminescence, 3 h. inhibition, % at 8 µM. hit rate 0.42% among 220,000. P55072; in the data active = inhibition above about 15%;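 also: 0% = DMSO vehicle and 100% = wells lacking enzyme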
# Target sequence (P55072 whole entry, looked up): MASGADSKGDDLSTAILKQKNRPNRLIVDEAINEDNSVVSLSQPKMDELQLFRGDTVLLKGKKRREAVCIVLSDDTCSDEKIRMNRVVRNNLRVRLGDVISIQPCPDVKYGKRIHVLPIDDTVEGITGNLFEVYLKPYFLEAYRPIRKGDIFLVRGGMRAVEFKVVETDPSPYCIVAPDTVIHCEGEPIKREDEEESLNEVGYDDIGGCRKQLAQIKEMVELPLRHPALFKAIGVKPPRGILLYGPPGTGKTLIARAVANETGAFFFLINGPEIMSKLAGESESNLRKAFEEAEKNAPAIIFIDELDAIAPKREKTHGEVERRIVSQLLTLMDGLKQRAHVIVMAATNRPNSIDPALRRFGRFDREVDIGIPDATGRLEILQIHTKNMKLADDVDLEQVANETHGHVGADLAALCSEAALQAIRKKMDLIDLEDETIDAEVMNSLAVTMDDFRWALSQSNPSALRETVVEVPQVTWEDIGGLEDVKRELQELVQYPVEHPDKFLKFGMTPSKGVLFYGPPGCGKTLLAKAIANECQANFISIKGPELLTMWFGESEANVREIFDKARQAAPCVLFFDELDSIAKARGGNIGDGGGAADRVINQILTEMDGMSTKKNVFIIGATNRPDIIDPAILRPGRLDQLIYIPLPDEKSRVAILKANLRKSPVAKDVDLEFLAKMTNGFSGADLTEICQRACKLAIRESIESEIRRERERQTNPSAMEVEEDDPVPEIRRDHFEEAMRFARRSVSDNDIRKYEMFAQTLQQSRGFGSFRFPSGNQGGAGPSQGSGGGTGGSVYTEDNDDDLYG
# UPR XBP1 act: adaptive UPR (XBP1) activation; CHO-XBP1 luciferase reporter, IRE1-XBP1 UPR activation, luminescence; percent of tunicamycin response, DMSO as zero; activation, % at 20 µM; hit rate 0.33% among 330,000;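 active = versus positive control, 20 µM dose yields 30% or more activation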;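 also: 100% = tunicamycin at 10 µg/mL and 0% = DMSO only wells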
#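 Material – CHO cell line with stable XBP1 luciferase reporter · Buffer or medium – F12 plus 10% FBS · Compound – single point, 20 µM final compound, 1% DMSO · Schedule – 16-18 h cell attachment at 37 °C, then 6 h compound exposure · Signal – Steady-Glo luminescence read · Benchmarks – high control tunicamycin 10 µg/mL final, low control DMSO vehicle only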
# * = called active by the depositor; / = no result given.
SMILES,CHOP inhibitor,NS3 helicase inh,M18AAP inhibitor,UPR CHOP act,p97 ATPase inh,UPR XBP1 act
O=C(CN(Cc1ccco1)C(=O)c1ccc(N2CCCC2=O)cc1)Nc1ccccc1C(F)(F)F,/,/,/,1,/,-3
Cc1c(Cl)c([N+](=O)[O-])nn1Cc1ccc(C(=O)N/N=C\c2ccccn2)o1,73*,-4,-6,/,-2,/
O=C(Nc1cccc(F)c1)c1c(F)c(F)c(F)c(F)c1F,79*,3,-9,-3,0,-2
COC(=O)N/N=C(\C)c1ccc(-n2ccnc2)cc1,8,7,-1,1,3,0
c1ccc(-n2nc3c(ccc4cnnc43)[nH]2)cc1,86*,-3,3,7,2,7
CO/N=C/c1ccc(Sc2ccc(C)cc2)c([N+](=O)[O-])c1,49,0,-4,-4,4,9
COC(=O)N/N=C\c1c(C)[nH]n(-c2ccccc2)c1=O,60,3,8,6,-1,0
Cc1c(C)n(C(=O)CSc2nc3ccccc3[nH]2)c2ccccc12,80*,3,13,-3,0,-1
Cc1[nH]n(-c2ccc(Cl)cc2)c(=O)c1N=Nc1cccnc1,90*,11,1,3,-3,1
CCOC(=O)c1ccc(NC(=S)Nc2cccc(C)n2)cc1,74*,13,-6,2,0,3
COc1cc(OC)c(OC)cc1C#N,35,-4,1,1,5,-3
CCc1ccc2[nH]c3nc(SCCN4CCOCC4)nnc3c2c1,/,-17,10,-2,/,-3
CCc1nc(SCC(=O)Nc2nnc(CC)s2)c2c(C)c(C)sc2n1,96*,2,7,-1,2,1
c1ccc2c(c1)ccc1ncccc12,5,-6,3,-1,3,0
OC(CN1CCN(c2ccccn2)CC1)Cn1c2ccccc2c2ccccc21 (configuration not stated),72*,-66,-9,1,1,-3
CCOc1ccccc1NC(=S)Nc1ccccc1F,25,3,-3,0,3,1
COc1ccc(S(=O)(=O)Nc2ccc(N3CCOCC3)nc2)cc1,11,7,3,0,3,-3
COC(=O)c1c(C)oc2ccc(OC(=O)c3cccs3)cc12,86*,-2,3,-3,-1,-1
COc1ccc(Nc2cc(C(=O)NCCCOC(C)C)c3ccccc3n2)c(OC)c1,/,-24,-4,0,/,-3
CCc1c(O)c(/C(C)=N\O)c(=O)n(-c2ccccc2)c1-c1ccccc1,5,2,-15,2,-1,-1
Cc1ccc(C)c(OCCC(=O)NCCc2ccc(S(N)(=O)=O)cc2)c1,/,4,-4,0,/,-3
O=C(Nc1ccc(/C=C/c2nc3ccccc3o2)cc1)c1c(F)cccc1F,23,-17,-4,5,-1,-5
COc1cc2c(cc1NC(=O)COC(=O)/C=C/c1ccc([N+](=O)[O-])cc1)oc1ccccc12,-26,-1,3,3,15*,-1
COCCCNC(=S)NNC(=O)Cn1nc(C)c(Br)c1C,-17,1,30*,0,2,1
Cc1ccc(-c2nc(N)s[n+]2-c2ccccc2)cc1,23,-1,1,/,-2,/
SMILES,CHOP inhibitor,NS3 helicase inh,M18AAP inhibitor,UPR CHOP act,p97 ATPase inh,UPR XBP1 act
Cc1ccc(NC(=O)c2cc(N3C(=O)CCC3=O)ccc2N2CCOCC2)cc1,-21,-6,-3,1,7,-2
S=C(Nc1ccc(Cl)cc1)NC1CCCCC1,13,12,3,0,5,5
CC(C)(C)c1cc(CCC(=O)NNC(=S)NC(=O)c2ccccc2)cc(C(C)(C)C)c1O,109*,8,29*,20,0,23
O=C(Nc1ccc2nc(-c3ccco3)c(-c3ccco3)nc2c1)N1CCCCCC1,-44,49*,14,5,4,-2
Cc1cc(Cl)c(C(=O)Nc2cccc(C(F)(F)F)c2)c(C)n1,/,4,2,-1,/,-2
COc1cc2c(cc1OC)C1(CCCC1)C(N)=C2C#N,70*,4,16,-4,-4,0
c1csc(CSc2nc3ccccc3s2)c1,86*,4,0,3,3,2
O=C(Nc1ccc(F)c(F)c1)c1cnc(-c2ccccc2)nc1-c1ccccc1,94*,6,2,0,5,7
CN(CC(=O)Nc1cccc(Cl)c1)S(=O)(=O)c1ccc2[nH]c(=O)oc2c1,/,0,6,-1,/,-3
CCCc1nc(SCc2ccccn2)c2c(=O)n(C)c(=O)n(C)c2n1,70*,-6,1,3,-7,-2
COc1c2occc2c(OC)c2c(=O)cc(C(F)(F)C(F)(F)F)oc12,83*,-1,2,-2,1,2
Cc1nc(N2CCN(c3ccc(Cl)cc3)CC2)[nH]c(=O)c1C,/,-8,-8,0,/,-6
COc1cccc(-c2nnc3sc(C4CCCCC4)nn23)c1,74*,2,5,-1,-7,-4
COC(=O)C1=C(C)N(Cc2ccccc2)C(=NCC(C)C)N[C@H]1c1cccc(C(F)(F)F)c1,/,/,/,3,/,15
Cc1ccccc1NC(=O)COC(=O)c1ccc(S(C)(=O)=O)c([N+](=O)[O-])c1,103*,1,6,-2,4,-6
COc1cc2c3c(c1)c(C1=NC(=S)NC1=O)c(O)n3C(C)(C)C=C2C,39,1,1,0,4,0
CC1CN=C(c2cccn2Cc2ccc(F)cc2Cl)O1 (configuration not stated),72*,-12,3,-2,-4,-1
CN1/C(=C\C(=O)Nc2ccc(Br)cc2)C(C)(C)c2ccccc21,82*,-14,14,3,1,1
CCCN(CCC)S(=O)(=O)c1ccc(C(=O)Nc2nc3c(s2)CCc2ccccc2-3)cc1,78*,7,-4,16,1,14
COc1ccc(S(=O)(=O)Nc2ccccc2-c2nnn(CC(=O)Nc3ccccc3OC)n2)cc1,76*,-12,-2,3,6,0
COc1ccc(NC(=S)Nc2cccc([N+](=O)[O-])c2)cc1,31,-13,1,-2,4,0
CC(C)c1nc(SCC(=O)Nc2cccc(C(F)(F)F)c2)c2c(=O)n(C)c(=O)n(C)c2n1,70*,2,0,1,-6,-5
